SENP7 block – inhibitors of human SENP7 protease; Q9BQF6; recombinant SENP7, Z-RLRGG-aminoluciferin luminescence, 40 min; inhibition, % at 5 µM; 330,000 tested, 1.5% active; AID 434973;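 active = inhibition above about 50% at the single test dose, limit read from the data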;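 also: plate controls were DMSO with enzyme for no effect and no enzyme buffer wells for full effect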
SENP8 block-1 – inhibitors of human SENP8 protease. purified SENP8, Z-RLRGG-aminoluciferin cleavage, luminescence. inhibition, % at 10 µM. Q96LD8. 330,000 tested, 1.2% active. AID 2540; in the data active = inhibition above about 50%
Target sequence (Q96LD8 whole entry, looked up): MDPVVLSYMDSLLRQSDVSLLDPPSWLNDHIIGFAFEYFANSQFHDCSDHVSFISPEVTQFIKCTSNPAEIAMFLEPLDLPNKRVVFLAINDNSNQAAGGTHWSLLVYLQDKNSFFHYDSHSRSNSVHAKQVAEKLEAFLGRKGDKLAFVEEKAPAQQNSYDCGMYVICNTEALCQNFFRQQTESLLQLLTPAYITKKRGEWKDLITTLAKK
Apaf-1 inh – inhibitors of human Apaf-1 apoptosome; reconstituted apoptosome caspase-3 activity, DEVD-Rh110 fluorescence; inhibition, % at 20 µM; 330,000 tested, 0.71% active; AID 489030; active = inhibition of at least 40% at 20 µM;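 also: plate controls were DMSO wells for no effect and DEVD-CHO caspase inhibitor wells for full effect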
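detection = Rh110 fluorescence intensity | test system = biochemical Apaf-1 apoptosome reconstitution | also added = cytochrome c and DEVD-Rh110 substrate | schedule = 30 min plus 50 min, RT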
SENP6 inh – SENP6 protease inhibition. Q9GZR1. Recombinant SENP6 catalytic domain, aminoluciferin luminescence. inhibition, % at 10 µM. 330,000 tested, 1.8% active. AID 2599;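 active = inhibition above about 50% at the single tested dose, limit read from the data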;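 also: plate controls were DMSO wells with enzyme for no effect and DMSO wells lacking enzyme for full effect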
UBC13 inh – inhibitors of human UBC13 polyubiquitin chain formation. P61088. TR-FRET. inhibition, % at 20 µM. 330,000 tested, 0.47% active; in the data active = inhibition above about 45%, passing the limit was not always enough
Target sequence (P61088 whole entry, looked up): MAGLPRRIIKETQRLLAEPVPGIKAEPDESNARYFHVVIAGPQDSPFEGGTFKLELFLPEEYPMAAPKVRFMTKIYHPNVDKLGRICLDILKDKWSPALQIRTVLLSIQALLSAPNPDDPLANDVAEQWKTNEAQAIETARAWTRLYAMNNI
SENP8 block-2 – SENP8 (human) protease inhibition. Q96LD8. 360,000 tested, 0.64% active. inhibition, % at 20 µM. recombinant SENP8, Nedd8 substrate fluorescence; in the data active = inhibition mostly above about 40%, no sharp cut-off; inactive = mostly below about 27%
SENP8 conf – confirmation of human SENP8 protease inhibitors; shares compounds with SENP7 block; Recombinant SENP8, Z-RLRGG-aminoluciferin luminescence, 60 min; inhibition, % at 12.5 µM; 6,200 tested, 40% active;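 active = mean inhibition across replicates above about 50%, limit read from the data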
SENP6 conf – confirmation of human SENP6 protease inhibitors; shares compounds with SENP7 block; recombinant SENP6, Z-RLRGG-aminoluciferin luminescence; inhibition, % at 12.5 µM; 6,200 tested, 58% active; AID 488915
SENP7 confirm – confirmation of human SENP7 protease inhibitors; shares compounds with SENP7 block; recombinant SENP7, Z-RLRGG-aminoluciferin luminescence, 40 min; inhibition, % at 12.5 µM; 6,200 tested, 69% active; AID 488917
Casp3 select – selectivity test for SENP inhibitors: human caspase-3 inhibition; inhibition, % at 12.5 µM; shares compounds with SENP7 block; 6,200 tested, 60% active; purified caspase-3, Z-DEVD-aminoluciferin luminescence, 60 min;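 active = mean inhibition above about 50%, limit read from the data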;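 also: plate controls were enzyme with DMSO for no effect and wells without caspase-3 for full effect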
Target sequence (P42574 28-227 limits assumed): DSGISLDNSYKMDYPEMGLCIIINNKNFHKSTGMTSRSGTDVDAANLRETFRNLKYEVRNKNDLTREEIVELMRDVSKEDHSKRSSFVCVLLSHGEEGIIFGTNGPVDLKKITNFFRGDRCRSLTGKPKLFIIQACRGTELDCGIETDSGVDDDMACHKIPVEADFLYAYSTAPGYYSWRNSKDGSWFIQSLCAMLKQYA
Luc interf – interferes with luciferase luminescence in SENP counter-screen; shares compounds with SENP7 block; Pre-incubated SENP8/Z-RLRGG-aminoluciferin, luciferase luminescence interference; inhibition, % at 12.5 µM; 6,200 tested, 39% active;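 active = mean inhibition above about 50% when retested at one dose, limit read from the data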;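 also: plate controls were DMSO wells with completed reaction for no effect and substrate without enzyme for full effect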
* hit, by the source's call; i = inactive; / = not tested or not shown. The list is not random: actives were taken first. Their share in the collection is about 3.1%.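 The calls were made as follows, unless noted: active = mean inhibition above about 50% in the one-dose retest (limit read from the data); inactive = the rest.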

SMILES	SENP7 block	SENP8 block-1	Apaf-1 inh	SENP6 inh	UBC13 inh	SENP8 block-2	SENP8 conf	SENP6 conf	SENP7 confirm	Casp3 select	Luc interf
Cc1ccc(S(=O)(=O)NCc2ccccc2)cc1C(=O)NCC(=O)Nc1c(C)cccc1C	/	/	/	/	/	13	/	/	/	/	/
Cc1ccccc1NCC(=O)N/N=C/c1ccc([N+](=O)[O-])cc1	-8	-3	-6	5	3	19	/	/	/	/	/
O=C(Nc1cccc([N+](=O)[O-])c1)c1[nH]ncc1Cl	81*	74*	4	81*	-1	14	67*	61*	91*	77*	54*
Cc1cc(C(=O)COC(=O)c2ccc(O)cc2)c(C)n1CC1CCCO1 (stereo not drawn)	2	26	4	54*	4	12	54*	49	83*	67*	41
Cc1cccc(-c2cc3nc4c(c(N5CCOCC5)n3n2)CCCC4)c1	5	53*	29	65*	3	-198	60*	51*	50	48	13
CCN(CC)CCNc1ncnc2c1[nH]c1ccc(OC)cc12	5	4	3	-16	23	/	/	/	/	/	/
O=C(/C=C/c1cccc(F)c1)N1CCc2ccccc21	95*	72*	-5	74*	6	31	-24	-14	-3	-6	-7
CCCCn1nnnc1C(c1ccccc1)N1CCN(C(=O)c2ccco2)CC1 (stereo not drawn)	/	/	/	/	/	7	/	/	/	/	/
CC(C)(C)c1cc[n+](C2=C([O-])c3ccccc3C(=O)/C2=N\S(=O)(=O)c2ccccc2)cc1	15	42	9	66*	-84	48*	41	72*	43	7	1
O=C(O)COc1ccc(/C=C/c2nc(-c3ccccc3O)n[nH]2)cc1	69*	67*	12	87*	-8	-50	84*	82*	96*	71*	83*
COC(=O)c1ccc(NC(=O)Nc2ccccc2C)cc1	92*	83*	13	91*	3	-1	89*	89*	99*	89*	48
CCCNC(=O)C1(C)CCN(C(=O)c2cccnc2Oc2ccccc2)C1 (stereo not drawn)	/	/	/	/	/	10	/	/	/	/	/
COc1ccccc1CC(=O)NCc1ccc2c(c1)OCO2	-3	-10	0	-10	-13	17	/	/	/	/	/
O=C(Nc1nccs1)c1cnc2sccn2c1=O	/	/	/	/	/	-23	/	/	/	/	/
COc1cccc(-c2cc(CNC(=O)[C@H]3O[C@@H](n4ccc(N)nc4=O)[C@H](O)[C@@H]3O)no2)c1	/	/	/	/	/	17	/	/	/	/	/
N#Cc1cc2cc3c(cc2nc1N1CCCCC1)OCCO3	-1	-2	5	10	9	i	/	/	/	/	/
Cc1cccc(-c2nnc(-c3ccc(N)cc3)o2)c1	53*	37	6	8	9	-351	47	65*	88*	63*	40
CC(C)C[C@H](N)C(=O)N1CCC(C(=O)N[C@H](C(=O)NCc2ccc(F)cc2)C(C)C)CC1	-8	-5	4	-17	1	8	/	/	/	/	/
Cc1ccc(-c2nc(-c3nccc4ccccc34)oc2-c2ccccc2)cc1	81*	48	24	69*	27	-309	48	50*	84*	84*	72*
CCCc1nnc(NC(=O)CC(=O)Nc2ccccc2C(=O)O)s1	38	43	-2	61*	4	0	65*	61*	84*	87*	60*
O=C(Nc1ccc2oc(-c3ccccc3)nc2c1)C1CCCO1 (stereo not drawn)	35	31	8	43	0	-427	/	/	/	/	/
Nc1cc(-c2nn[nH]n2)ccc1F	3	-2	0	-7	-6	-2	/	/	/	/	/
O=C(c1cc(-c2ccc(Br)cc2)on1)N1CCOCC1	34	27	7	53*	3	16	25	46	21	35	2
Cc1ccc(S(=O)(=O)NN=CC2(c3ccccc3)CC2)cc1	/	/	/	/	/	9	/	/	/	/	/
Cc1ncoc1C(=O)Nc1ccc2c(c1)OCCO2	77*	60*	-31	64*	4	3	70*	66*	89*	91*	72*
SMILES	SENP7 block	SENP8 block-1	Apaf-1 inh	SENP6 inh	UBC13 inh	SENP8 block-2	SENP8 conf	SENP6 conf	SENP7 confirm	Casp3 select	Luc interf
CSc1ccccc1NC(=O)Nc1cccc(F)c1	83*	69*	-9	86*	5	6	87*	86*	98*	79*	68*
O=C1NC[C@H](CCCCN2C[C@H](Cc3ccccc3)N(CCc3ccc(O)cc3)C(=O)C2=O)N(CCC2CCCCC2)C1=O	/	/	/	/	/	-1	/	/	/	/	/
O=C(NCc1cccs1)C(=O)c1cn(CC(=O)N2CCOCC2)c2ccccc12	8	5	2	-8	4	8	/	/	/	/	/
Cc1ccc(C(=O)Nc2ccc3ccccc3n2)cc1	86*	80*	8	86*	-5	11	88*	88*	97*	82*	77*
CC(C)C(NC(=O)OCc1ccccc1)C(=O)NC(Cc1c[nH]c2ccccc12)C(=O)O (stereo not drawn)	/	/	/	/	/	-2	/	/	/	/	/
Cc1c(C(=S)Nc2ccccc2)cnn1-c1ccccc1	-2	-2	-11	8	2	28	/	/	/	/	/
C#CCN(C[C@@H]1[C@@H](OC(=O)Nc2cccs2)[C@@H](OC(=O)Nc2cccs2)Cn2c(=O)n(CCCCCC)c(=O)n21)S(=O)(=O)c1ccc(C)cc1	/	/	/	/	/	-2	/	/	/	/	/
CN(C)c1ccc(-c2cc3ccccc3c(=O)o2)cc1	66*	84*	7	77*	0	-498	20	21	27	36	15
COc1ccc([C@H]2Cc3cccc(O)c3C(=O)O2)cc1O	-6	3	4	3	12	-207	/	/	/	/	/
Cc1cc2nc(N)sc2cc1C	70*	65*	10	47	2	19	75*	74*	92*	84*	73*
Cc1cccc(C(=Cc2ccc([N+](=O)[O-])cc2)C(=O)O)c1	/	/	/	/	/	26	/	/	/	/	/
CCOC(=O)c1c(CN2CCOCC2)oc2ccc(OC)cc12	1	-10	-2	-2	1	7	/	/	/	/	/
O=c1c2sc(-c3ccccc3)cc2nc2n1CCC2	91*	81*	3	93*	0	10	89*	89*	99*	95*	90*

Screens as filed in PubChem BioAssay.
